In ChEMBL document CHEMBL3860038, “Discovery of (R,E)-N-(7-Chloro-1-(1-[4-(dimethylamino)but-2-enoyl]azepan-3-yl)-1H-benzo[d]imidazol-2-yl)-2-methylisonicotinamide (EGF816), a Novel, Potent, and WT Sparing Covalent Inhibitor of Oncogenic (L858R, ex19del) and Resistant (T790M) EGFR Mutants for the Treatment of EGFR Mutant …” (J Med Chem, 2016):
≈ marks a conversion by molar mass, not a printed value.

Columns and labels:
[1] = biological target: T1, Epidermal growth factor receptor (Homo sapiens, UniProt P00533, L858R/T790M); assay: Inhibition of EGFR L858R/T790M mutant phosphorylation in human patient derived H1975 cells incubated for 3 hrs by ELISA method; assay type: cell-based
T1 sequence (P00533 25-1210 T790M/L858R limits assumed): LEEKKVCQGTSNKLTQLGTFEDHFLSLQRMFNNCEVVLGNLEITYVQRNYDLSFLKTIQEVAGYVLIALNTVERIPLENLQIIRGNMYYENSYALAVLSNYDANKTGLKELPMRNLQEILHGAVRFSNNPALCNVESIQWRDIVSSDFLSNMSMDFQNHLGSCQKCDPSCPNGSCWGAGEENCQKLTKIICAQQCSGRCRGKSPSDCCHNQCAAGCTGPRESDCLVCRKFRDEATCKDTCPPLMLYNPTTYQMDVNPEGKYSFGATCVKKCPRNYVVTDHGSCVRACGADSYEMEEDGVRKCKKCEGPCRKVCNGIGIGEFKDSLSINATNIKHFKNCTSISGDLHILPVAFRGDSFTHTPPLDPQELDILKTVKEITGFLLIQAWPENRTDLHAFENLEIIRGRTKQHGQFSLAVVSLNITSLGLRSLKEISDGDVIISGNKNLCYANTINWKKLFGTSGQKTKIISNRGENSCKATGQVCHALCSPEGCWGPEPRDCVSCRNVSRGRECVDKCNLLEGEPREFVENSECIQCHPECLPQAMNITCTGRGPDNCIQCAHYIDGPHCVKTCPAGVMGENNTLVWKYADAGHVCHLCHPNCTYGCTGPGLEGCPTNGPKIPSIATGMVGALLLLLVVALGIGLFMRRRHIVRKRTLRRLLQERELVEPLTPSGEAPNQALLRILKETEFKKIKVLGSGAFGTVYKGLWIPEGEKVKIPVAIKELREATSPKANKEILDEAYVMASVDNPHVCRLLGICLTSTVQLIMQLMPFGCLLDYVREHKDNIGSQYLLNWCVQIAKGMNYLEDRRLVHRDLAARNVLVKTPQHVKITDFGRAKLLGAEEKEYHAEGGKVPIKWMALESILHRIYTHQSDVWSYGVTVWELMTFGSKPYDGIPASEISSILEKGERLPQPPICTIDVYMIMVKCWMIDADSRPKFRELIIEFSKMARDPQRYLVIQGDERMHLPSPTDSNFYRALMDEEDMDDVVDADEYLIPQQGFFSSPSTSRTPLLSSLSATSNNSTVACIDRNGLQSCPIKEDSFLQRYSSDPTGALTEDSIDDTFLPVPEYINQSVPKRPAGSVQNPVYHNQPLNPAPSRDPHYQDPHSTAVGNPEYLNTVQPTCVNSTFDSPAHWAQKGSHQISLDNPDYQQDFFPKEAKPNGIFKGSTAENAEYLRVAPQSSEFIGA

[2] = biological target: T2, Epidermal growth factor receptor (Homo sapiens, UniProt P00533, L858R); assay: Inhibition of EGFR L858R mutant phosphorylation in human patient derived H3255 cells incubated for 3 hrs by ELISA method; assay type: cell-based
T2 sequence (P00533 25-1210 L858R limits assumed): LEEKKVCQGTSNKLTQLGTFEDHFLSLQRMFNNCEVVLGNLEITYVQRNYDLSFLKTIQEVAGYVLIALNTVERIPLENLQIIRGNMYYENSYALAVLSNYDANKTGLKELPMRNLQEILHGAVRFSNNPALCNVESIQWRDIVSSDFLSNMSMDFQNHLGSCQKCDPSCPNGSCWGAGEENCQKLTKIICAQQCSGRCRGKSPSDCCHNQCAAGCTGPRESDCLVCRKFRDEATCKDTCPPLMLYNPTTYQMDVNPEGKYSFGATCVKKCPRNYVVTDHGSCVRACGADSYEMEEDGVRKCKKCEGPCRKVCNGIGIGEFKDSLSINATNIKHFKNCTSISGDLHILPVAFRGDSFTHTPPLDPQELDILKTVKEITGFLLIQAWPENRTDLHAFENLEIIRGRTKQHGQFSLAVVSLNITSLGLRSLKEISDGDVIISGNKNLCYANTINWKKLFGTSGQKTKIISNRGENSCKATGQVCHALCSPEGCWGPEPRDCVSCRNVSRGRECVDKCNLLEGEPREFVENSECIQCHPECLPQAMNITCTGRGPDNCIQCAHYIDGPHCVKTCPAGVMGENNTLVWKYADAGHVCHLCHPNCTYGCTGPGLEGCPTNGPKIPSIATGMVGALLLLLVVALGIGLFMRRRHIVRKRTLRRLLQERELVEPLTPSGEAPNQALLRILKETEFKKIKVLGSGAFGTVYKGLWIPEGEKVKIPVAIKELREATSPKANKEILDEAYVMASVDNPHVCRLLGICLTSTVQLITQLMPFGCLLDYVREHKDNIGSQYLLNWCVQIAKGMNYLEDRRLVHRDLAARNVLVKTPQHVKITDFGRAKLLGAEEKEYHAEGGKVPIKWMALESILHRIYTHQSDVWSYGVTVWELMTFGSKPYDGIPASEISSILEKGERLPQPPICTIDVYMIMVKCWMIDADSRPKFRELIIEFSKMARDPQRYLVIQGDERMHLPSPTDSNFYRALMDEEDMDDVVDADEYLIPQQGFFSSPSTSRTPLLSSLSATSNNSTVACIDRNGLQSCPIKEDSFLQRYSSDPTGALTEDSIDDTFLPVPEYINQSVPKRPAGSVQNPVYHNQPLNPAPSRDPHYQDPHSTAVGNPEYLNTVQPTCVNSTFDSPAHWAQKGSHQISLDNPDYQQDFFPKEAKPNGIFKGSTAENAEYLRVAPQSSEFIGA

[3] = Inhibition of EGFR E746 to A750 deletion mutant phosphorylation in human patient derived HCC827 cells incubated for 3 hrs by ELISA method; assay type: cell-based; conditions: HCC827, 3 h
Outline: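 HCC827 cells plated at 7500/well in 5% FBS/RPMI and left overnight at 37 °C. Then 3 h with a 12-point compound dilution series, no EGF stimulation. Lysed in Triton/protease/phosphatase-inhibitor buffer. Phospho-EGFR (Y1173) read by sandwich ELISA: anti-EGFR capture, anti-phospho-EGFR, anti-rabbit-HRP, chemiluminescence. IC50 from at least duplicates.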

[4] = biological target: T3, Epidermal growth factor receptor (Homo sapiens, UniProt P00533); assay: Inhibition of wild type EGFR phosphorylation in human HaCaT cells incubated for 3 hrs by ELISA method; assay type: cell-based
T3 sequence (P00533 whole entry): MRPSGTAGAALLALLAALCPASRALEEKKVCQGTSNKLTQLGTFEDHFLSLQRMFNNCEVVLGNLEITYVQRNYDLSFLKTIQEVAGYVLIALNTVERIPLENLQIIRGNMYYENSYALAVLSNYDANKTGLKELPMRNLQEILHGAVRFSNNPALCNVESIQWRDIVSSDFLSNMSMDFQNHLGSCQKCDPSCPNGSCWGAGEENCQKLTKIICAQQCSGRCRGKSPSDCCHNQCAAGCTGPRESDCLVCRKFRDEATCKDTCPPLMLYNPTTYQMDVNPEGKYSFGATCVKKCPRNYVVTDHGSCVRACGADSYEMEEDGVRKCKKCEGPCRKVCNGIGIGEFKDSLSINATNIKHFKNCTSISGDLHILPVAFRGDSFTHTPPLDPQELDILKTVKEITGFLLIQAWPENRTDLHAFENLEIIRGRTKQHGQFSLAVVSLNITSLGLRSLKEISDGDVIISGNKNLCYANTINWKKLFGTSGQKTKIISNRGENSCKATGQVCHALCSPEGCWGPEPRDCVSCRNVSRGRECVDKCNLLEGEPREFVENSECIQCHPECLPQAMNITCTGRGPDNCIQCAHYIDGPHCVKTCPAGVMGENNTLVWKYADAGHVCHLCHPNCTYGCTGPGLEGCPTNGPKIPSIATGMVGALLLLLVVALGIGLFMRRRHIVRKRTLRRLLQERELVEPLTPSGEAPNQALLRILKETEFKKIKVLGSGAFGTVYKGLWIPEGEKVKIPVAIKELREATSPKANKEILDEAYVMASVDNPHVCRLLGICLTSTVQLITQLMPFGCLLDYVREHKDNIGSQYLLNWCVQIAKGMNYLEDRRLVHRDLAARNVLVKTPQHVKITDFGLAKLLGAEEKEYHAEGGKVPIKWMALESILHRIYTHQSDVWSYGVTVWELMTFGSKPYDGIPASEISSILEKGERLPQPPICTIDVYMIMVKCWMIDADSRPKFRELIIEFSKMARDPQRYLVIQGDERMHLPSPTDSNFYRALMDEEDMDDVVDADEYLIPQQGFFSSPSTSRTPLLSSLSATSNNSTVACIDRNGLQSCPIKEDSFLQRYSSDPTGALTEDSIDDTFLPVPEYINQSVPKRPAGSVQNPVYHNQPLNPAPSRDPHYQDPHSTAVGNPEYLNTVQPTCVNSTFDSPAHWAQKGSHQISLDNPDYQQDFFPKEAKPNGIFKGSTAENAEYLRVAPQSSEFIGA

[5] = Aqueous solubility of the compound at pH 6.8; assay type: physicochemical
[6] = biological target: Cytochrome P450 3A4 (Homo sapiens, UniProt P08684); assay: Inhibition of CYP3A4 (unknown origin); assay type: ADME
Sequence of Cytochrome P450 3A4 (P08684 whole entry): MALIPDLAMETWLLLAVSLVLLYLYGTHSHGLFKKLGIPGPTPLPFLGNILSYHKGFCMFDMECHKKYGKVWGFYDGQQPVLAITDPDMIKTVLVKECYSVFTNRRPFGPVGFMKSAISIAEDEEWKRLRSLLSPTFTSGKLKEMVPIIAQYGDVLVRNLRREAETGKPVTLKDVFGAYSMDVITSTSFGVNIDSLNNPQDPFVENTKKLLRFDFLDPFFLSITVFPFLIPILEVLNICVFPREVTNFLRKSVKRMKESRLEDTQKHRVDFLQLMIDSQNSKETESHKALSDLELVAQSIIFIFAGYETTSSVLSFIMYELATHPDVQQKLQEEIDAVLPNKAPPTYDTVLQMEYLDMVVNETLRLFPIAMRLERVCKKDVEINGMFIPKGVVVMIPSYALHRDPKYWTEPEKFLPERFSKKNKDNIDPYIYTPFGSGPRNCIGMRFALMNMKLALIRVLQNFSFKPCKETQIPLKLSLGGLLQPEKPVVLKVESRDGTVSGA

[7] = biological target: Cytochrome P450 2D6 (Homo sapiens, UniProt P10635); assay: Inhibition of CYP2D6 (unknown origin); assay type: ADME
Sequence of Cytochrome P450 2D6 (P10635 whole entry): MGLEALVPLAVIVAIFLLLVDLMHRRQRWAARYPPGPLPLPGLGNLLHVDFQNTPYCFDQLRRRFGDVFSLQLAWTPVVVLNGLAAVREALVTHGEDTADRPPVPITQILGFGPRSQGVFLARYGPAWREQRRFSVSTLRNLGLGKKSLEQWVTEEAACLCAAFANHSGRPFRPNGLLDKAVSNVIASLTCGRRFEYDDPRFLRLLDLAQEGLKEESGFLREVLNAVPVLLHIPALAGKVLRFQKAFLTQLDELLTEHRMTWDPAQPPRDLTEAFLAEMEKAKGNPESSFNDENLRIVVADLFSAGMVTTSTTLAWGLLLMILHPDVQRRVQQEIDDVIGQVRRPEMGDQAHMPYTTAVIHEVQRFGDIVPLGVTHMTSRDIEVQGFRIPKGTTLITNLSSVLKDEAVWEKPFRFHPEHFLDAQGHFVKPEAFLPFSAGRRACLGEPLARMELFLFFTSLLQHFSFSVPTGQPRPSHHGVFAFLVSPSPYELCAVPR

[8] = biological target: Cytochrome P450 2C9 (Homo sapiens, UniProt P11712); assay: Inhibition of CYP2C9 (unknown origin); assay type: ADME
Sequence of Cytochrome P450 2C9 (P11712 whole entry): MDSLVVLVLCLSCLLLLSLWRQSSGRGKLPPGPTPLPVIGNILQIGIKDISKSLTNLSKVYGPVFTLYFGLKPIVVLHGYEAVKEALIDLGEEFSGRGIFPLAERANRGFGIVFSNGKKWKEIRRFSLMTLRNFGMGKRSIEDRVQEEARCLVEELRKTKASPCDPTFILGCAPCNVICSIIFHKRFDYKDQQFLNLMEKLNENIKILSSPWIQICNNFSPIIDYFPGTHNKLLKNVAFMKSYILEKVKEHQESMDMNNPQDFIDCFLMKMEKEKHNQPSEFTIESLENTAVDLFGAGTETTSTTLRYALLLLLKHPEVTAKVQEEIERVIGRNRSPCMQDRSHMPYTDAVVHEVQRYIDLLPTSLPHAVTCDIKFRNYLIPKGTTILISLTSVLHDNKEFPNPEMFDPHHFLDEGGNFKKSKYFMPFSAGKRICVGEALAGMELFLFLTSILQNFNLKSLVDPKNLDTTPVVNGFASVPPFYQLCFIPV

[9] = Intrinsic clearance in human liver microsomes; assay type: ADME; conditions: read-out: CLH
[10] = Intrinsic clearance in mouse liver microsomes; assay type: ADME; conditions: read-out: CLH
[11] = Clearance in balb/c mouse at 5 mg/kg, iv by liquid chromatography-tandem mass spectrometry; assay type: ADME, organism-based; conditions: in vivo
Outline: (§1)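 Rodent PK in male balb/c mice and male Wistar rats; plasma drug levels by LC-MS/MS. Mouse oral dosing at 20 mg/kg, with compounds given as a 0.5% methylcellulose/0.5% Tween 80 suspension or as solutions (PEG300/D5W, or ethanol/PEG300 with Solutol or D5W), depending on compound.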

[12] = AUC in balb/c mouse at 20 mg/kg, po by liquid chromatography-tandem mass spectrometry; assay type: ADME, organism-based; conditions: in vivo; outline: as §1
[13] = Oral bioavailability in balb/c mouse at 20 mg/kg by liquid chromatography-tandem mass spectrometry; assay type: ADME, organism-based; conditions: in vivo; outline: as §1
[14] = Glutathione reactivity assessed as GSH adduct formation incubated for 1 hr using 10 mM glutathione
Outline: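 Compound incubated 1 h with 10 mM glutathione; GSH adduct formation measured.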

[15] = Antitumor activity against human NCI-H1975 cells xenografted in Foxn1 nude mouse assessed as reduction in tumor volume at 50 mg/kg, po qd for 5 days relative to untreated control; assay type: functional
Outline: (§2)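 Female Foxn1 nude mice, H1975 cells inoculated subcutaneously. Randomized into groups once tumors reached 150−200 mm³, then dosed by oral gavage once daily for 5 days in 0.5% MC/0.5% Tween80 suspension (10 μL/g). Tumor volumes by caliper, (length × width × width)/2. %T/C = 100 × ΔT/ΔC, or % regression = 100 × ΔT/T_initial when ΔT < 0. Body weight recorded daily.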

[16] = Time duration during which free plasma concentration stays above in-vitro IC50 level in human NCI-H1975 cells xenografted Foxn1 nude mouse at 20 mg/kg, po qd for 5 days; assay type: ADME, organism-based; conditions: in vivo, 120 h
Outline: (§3)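 H1975 xenografts in Foxn1 nude mice, oral dosing once daily for 5 days. Plasma sampled after the last dose on day 5, at 30 min, 3 h, 7 h and 24 h. Free drug exposure was compared with in vitro cellular IC50 across the dosing interval.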

[17] = Time duration during which free plasma concentration stays above in-vitro IC50 level in human NCI-H1975 cells xenografted Foxn1 nude mouse at 50 mg/kg, po qd for 5 days; assay type: ADME, organism-based; conditions: in vivo, 120 h; outline: as §3
[18] = Antitumor activity against human NCI-H1975 cells xenografted in Foxn1 nude mouse assessed as reduction in tumor volume at 20 mg/kg, po qd for 5 days relative to untreated control; assay type: functional; outline: as §2
[19] = system: Mus musculus; assay: Toxicity in human NCI-H1975 cells xenografted Foxn1 nude mouse assessed as change in body weight at 50 mg/kg, po qd for 5 days (reference value: […]); assay type: organism-based; conditions: in vivo, 120 h
[20] = system: Mus musculus; assay: Toxicity in human NCI-H1975 cells xenografted Foxn1 nude mouse assessed as change in body weight at 20 mg/kg, po qd for 5 days (reference value: […]); assay type: organism-based; conditions: in vivo, 120 h
[21] = system: NCI-H1975; assay: Antitumor activity against human NCI-H1975 cells xenografted in Foxn1 nude mouse assessed as reduction in tumor volume dosed orally once daily for 5 days relative to untreated control; assay type: functional, organism-based; outline: as §2
[22] = biological target: T1, Epidermal growth factor receptor; assay: Inhibition of N-terminal 6x-HIS-tagged human recombinant EGFR (696 to 1022 residues) L858R/T790M mutant expressed in Sf9 cells pre-incubated for 0 mins followed by 1 mM ATP addition by HTRF assay
Outline: (§4)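 HTRF kinase assay on the EGFR L858R-T790M kinase domain at 1 mM ATP. Compound with either no preincubation or a 90 min enzyme/compound preincubation.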

[23] = biological target: T1, Epidermal growth factor receptor; assay: Inhibition of N-terminal 6x-HIS-tagged human recombinant EGFR (696 to 1022 residues) L858R/T790M mutant expressed in Sf9 cells pre-incubated for 90 mins followed by 1 mM ATP addition by HTRF assay; outline: as §4
[24] = biological target: T1, Epidermal growth factor receptor; assay: Inhibition of EGFR L858R/T790M mutant (unknown origin) phosphorylation expressed in mouse NIH/3T3 cells incubated for 3 hrs by ELISA method; assay type: cell-based
Outline: (§5)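 Engineered NIH-3T3 cells expressing L858R-T790M, L858R or WT EGFR. 3 h compound treatment, then cellular phospho-EGFR target modulation read-out. IC50 averaged from at least duplicates.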

[25] = biological target: T2, Epidermal growth factor receptor; assay: Inhibition of EGFR L858R mutant (unknown origin) phosphorylation expressed in mouse NIH/3T3 cells incubated for 3 hrs by ELISA method; assay type: cell-based; outline: as §5
[26] = biological target: T3, Epidermal growth factor receptor; assay: Inhibition of wild type human EGFR phosphorylation expressed in mouse NIH/3T3 cells incubated for 3 hrs by ELISA method; assay type: cell-based; outline: as §5
[27] = Volume of distribution at steady state in balb/c mouse at 5 mg/kg, iv by liquid chromatography-tandem mass spectrometry; assay type: ADME, organism-based; conditions: in vivo, read-out: Vdss
Outline: (§6)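 Male animals (balb/c mice or Wistar rats) were used. Compound levels in plasma were measured by LC-MS/MS.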

[28] = Time duration during which free plasma concentration stays above in-vitro IC50 level in human NCI-H1975 cells xenografted Foxn1 nude mouse at 25 mg/kg, po qd for 5 days; assay type: ADME, organism-based; conditions: in vivo, 120 h; outline: as §3
[29] = Antitumor activity against human NCI-H1975 cells xenografted in Foxn1 nude mouse assessed as reduction in tumor volume at 25 mg/kg, po qd for 5 days relative to untreated control; assay type: functional; outline: as §2
[30] = system: Mus musculus; assay: Toxicity in human NCI-H1975 cells xenografted Foxn1 nude mouse assessed as change in body weight at 25 mg/kg, po qd for 5 days (reference value: […]); assay type: organism-based; conditions: in vivo, 120 h
[31] = Mean residence time in balb/c mouse at 5 mg/kg, iv by liquid chromatography-tandem mass spectrometry; assay type: ADME, organism-based; conditions: in vivo
[32] = AUC in balb/c mouse at 5 mg/kg, iv by liquid chromatography-tandem mass spectrometry; assay type: ADME, organism-based; conditions: in vivo
[33] = Cmax in balb/c mouse at 20 mg/kg, po by liquid chromatography-tandem mass spectrometry; assay type: ADME, organism-based; parameters: dose 20 mg/kg, route oral; conditions: in vivo; outline: as §1
[34] = Tmax in balb/c mouse at 20 mg/kg, po by liquid chromatography-tandem mass spectrometry; assay type: ADME, organism-based; conditions: in vivo; outline: as §1
[35] = Clearance in Wistar rat at 3 mg/kg, iv by liquid chromatography-tandem mass spectrometry; assay type: ADME, organism-based; conditions: in vivo; outline: as §1
[36] = Volume of distribution at steady state in Wistar rat at 3 mg/kg, iv by liquid chromatography-tandem mass spectrometry; assay type: ADME, organism-based; conditions: in vivo, read-out: Vdss; outline: as §6
[37] = Mean residence time in Wistar rat at 3 mg/kg, iv by liquid chromatography-tandem mass spectrometry; assay type: ADME, organism-based; conditions: in vivo
[38] = AUC in Wistar rat at 3 mg/kg, iv by liquid chromatography-tandem mass spectrometry; assay type: ADME, organism-based; conditions: in vivo
[39] = AUC in Wistar rat at 10 mg/kg, po by liquid chromatography-tandem mass spectrometry; assay type: ADME, organism-based; conditions: in vivo; outline: as §1
[40] = Cmax in Wistar rat at 10 mg/kg, po by liquid chromatography-tandem mass spectrometry; assay type: ADME, organism-based; parameters: dose 10 mg/kg, route oral; conditions: in vivo; outline: as §1
[41] = Tmax in Wistar rat at 10 mg/kg, po by liquid chromatography-tandem mass spectrometry; assay type: ADME, organism-based; conditions: in vivo; outline: as §1
[42] = Oral bioavailability in Wistar rat at 10 mg/kg by liquid chromatography-tandem mass spectrometry; assay type: ADME, organism-based; conditions: in vivo; outline: as §1
[43] = Clearance in Wistar rat at 3 mg/kg, iv by liquid chromatography-tandem mass spectrometry relative to liver blood flow; assay type: ADME, organism-based; conditions: in vivo
[44] = Clearance in balb/c mouse at 5 mg/kg, iv by liquid chromatography-tandem mass spectrometry relative to liver blood flow; assay type: ADME, organism-based; conditions: in vivo
[45] = species on record: Homo sapiens; assay: Antitumor activity in NSCLC patient assessed as response rate; assay type: functional
[46] = species on record: Homo sapiens; assay: Antitumor activity in NSCLC patient assessed as disease control rate; assay type: functional

Compound: Cc1cccc2nc(NC(=O)c3ccnc(C(F)(F)F)c3)n([C@@H]3CCCCN(C(=O)/C=C/CN(C)C)C3)c12
- IC50 [1]: 1.51 nM
- IC50 [2]: 2.65 nM
- IC50 [3]: 1.48 nM
- IC50 [4]: 72 nM
- solubility [5]: 12.7 µM (≈ 6.71 µg/mL)
- IC50 [6]: > 25000 nM
- IC50 [7]: 6100 nM
- IC50 [8]: > 25000 nM
- microsomal CLint [9]: 71 µL/min/mg
- microsomal CLint [10]: 96 µL/min/mg
- clearance [11]: 62.5 mL/min/kg
- AUC [12]: 2.84 µM·h
- bioavailability [13]: 27%
- Drug metabolism [14]: < 5%
- T/C [15]: -64%
- Time [16]: <= 14 hr
- Time [17]: <= 14 hr
- T/C [18]: -31%
- Activity [19]: -3.5%
- Activity [20]: -0.3%
- Activity [21]: Dose-dependent effect

Compound: C=CC(=O)N[C@H]1CCC[C@@H](n2c(NC(=O)c3cccc(C(F)(F)F)c3)nc3cc(C)ccc32)C1 (racemic)
- IC50 [22]: > 50000 nM
- IC50 [23]: 4 nM
- IC50 [24]: 41.4 nM
- IC50 [25]: 543 nM
- IC50 [26]: > 10000 nM

Compound: Cc1cc(C(=O)Nc2nc3cccc(Cl)c3n2[C@@H]2CCCCN(C(=O)/C=C/CN(C)C)C2)ccn1 [NAZARTINIB]
- Vd [27]: 2.8 L/kg
- IC50 [3]: 1.52 nM
- solubility [5]: > 175 µM
- IC50 [6]: > 25000 nM
- IC50 [7]: 7000 nM
- IC50 [8]: > 25000 nM
- microsomal CLint [9]: 34 µL/min/mg
- microsomal CLint [10]: 66 µL/min/mg
- clearance [11]: 31.6 mL/min/kg
- AUC [12]: 12.8 µM·h
- bioavailability [13]: 60%
- T/C [15]: -72%
- Time [17]: <= 14 hr
- Time [28]: <= 14 hr
- T/C [29]: -32%
- Activity [30]: 5.3%
- Activity [19]: 3.8%
- MRT [31]: 1.5 h
- AUC [32]: 5.34 µM·h
- Cmax [33]: 2940 nM
- Tmax [34]: 0.83 h
- clearance [35]: 15.7 mL/min/kg
- Vd [36]: 2.4 L/kg
- MRT [37]: 2.6 h
- AUC [38]: 6.53 µM·h
- AUC [39]: 12 µM·h
- Cmax [40]: 987 nM
- Tmax [41]: 3 h
- bioavailability [42]: 55%
- CL [43]: 30%
- CL [44]: 35%
- Activity [45]: 60%
- Activity [46]: 93%
